CAL PDZ FP-1 = untagged CAL PDZ binding inhibitors, primary screen, biochemical, fluorescence polarization, HTS; Golgi-associated PDZ and coiled-coil motif-containing protein (Homo sapiens), Q9HD26; AID 602252, 2012; purified CAL PDZ, TMR-peptide fluorescence polarization, 1 h; actives 0.92% (n = 300,000); inhibition, % at 24.9 µM;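 active = mean inhibition of at least 30% with at least half of replicates also reaching 30%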;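 also: 0% = DMSO neutral control and 100% = excess unlabeled competitor peptide PRC23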
miR122 inh = miR-122 Renilla sensor signal increase in Huh7, primary screen, miR-122 inhibitor project, cell-based, single point, plate reader. activation (reporter increase), % at 12.5 µM. actives 0.3% (n = 340,000). Huh7 miR-122 Renilla luciferase sensor, 48 h; neutral wells = 0, positive control = 100;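 active = mean replicate activation score at least 90 and every replicate individually at or above 90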;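 also: higher luciferase means less miR-122 activity so hits act as miR-122 inhibitors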
PvdQ acylase = P. aeruginosa PvdQ acylase inhibitors, primary screen, biochemical, fluorescence, plate reader and imaging, single point; purified PvdQ acylase; inhibition, % at 10 µM; actives 0.063% (n = 340,000); in the data active = inhibition above about 30%, passing the limit was not always enough;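 also: 0% = vehicle neutral wells and 100% = reference inhibitor wells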
CAL PDZ FP-2 = CAL PDZ peptide-binding inhibitors, primary screen, biochemical, fluorescence polarization, Cer-tagged CAL PDZ, HTS; purified CAL PDZ, TMR-peptide fluorescence polarization, 1 h; inhibition, % at 20 µM; actives 0.02% (n = 330,000); AID 504414, 2011;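 active = highest replicate inhibition of at least 40%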;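 also: plate controls were DMSO neutral control wells for no effect and unlabeled competitor peptide control wells for full effect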
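Material: tagged CAL PDZ protein CerCALP, purified; buffer or medium: sodium phosphate/NaCl buffer pH 7.4 with TCEP, IgG, Thesit; also added: fluorescent TMR peptide probe; schedule: 1 h incubation at room temperature before polarization reading; technique: fluorescence polarization from S- and P-plane intensities, G-factor corrected; control set: unlabelled peptide and DMSO controls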
* marks the source's active call; other numbers are inactive results; ? = inconclusive; / = no result given; + = active, no number; [ ] = remark or other dose. Only some compounds are listed: those with a hit (about 0.95% of all), similar ones and a draw of the others.

SMILES | CAL PDZ FP-1 | miR122 inh | PvdQ acylase | CAL PDZ FP-2
O=C(COC(=O)Cc1c(F)cccc1Cl)NC(=O)c1ccccc1 | 49.7* | 1.3 | 0.0 | -2.1
COc1cccc(OCCSc2nnc3sc4ccccc4n23)c1 | -3.9 | -8.5 | 7.6 | -1.8
Cc1nnc(SCC(=O)NC2CC2)n1CCc1ccccc1 | -2.8 | -10.0 | -11.7 | /
S=c1nccc(-c2ccc(Cl)cc2)[nH]1 | / | -6.6 | / | /
O=C(NNC(=O)c1ccc(Cl)c(Cl)c1)c1cccnc1 | -1.9 | 1.0 | -9.8 | 91.7*
Cc1csc(NC(=O)c2ccc3ccccc3n2)n1 | -3.8 | 0.2 | -1.3 | -1.6
Cc1cccc(NC(=O)CN2C(=O)N/C(=C/c3cc(C)n(-c4cccnc4)c3C)C2=O)c1 | 74.3* | / | -7.2 | -0.4
CC(C)=CC(=O)OCC(=O)Nc1cc([N+](=O)[O-])ccc1F | -2.6 | / | 1.7 | 0.1
CCN(CC(=O)NCc1cccs1)C(=O)c1ccccc1Cl | 51.8* | / | -22.3 | -0.9
COc1cccc(-c2ccc3c(c2)[C@H]2[C@H](CCN2S(=O)(=O)c2ccccc2C)[C@@H](CO)N3)c1 | / | 96.7*[16.7 µM] | / | /
CN1C(=O)/C(=C/c2cc(C(C)(C)C)c(O)c(C(C)(C)C)c2)NC1=S | 11.1 | / | -5.7 | -2.9
C[C@@H]1CN([C@H](C)CO)C(=O)Cc2cc(N(C)C)ccc2O[C@H]1CN(C)Cc1ccc(C(=O)Nc2ccccc2N)cc1 | / | 84.8[16.7 µM] | / | /
COc1ccc(S(=O)(=O)NCCc2c(C)nn(C)c2Oc2ccccc2)cc1 | -7.0 | 237.7* | -15.3 | -0.7
OC[C@@H]1[C@H](c2ccc(C#CC3CCCC3)cc2)[C@H]2CN(CCC(F)(F)F)CCCCN12 | / | -24.4[16.7 µM] | / | /
CC(=O)c1ccc(NS(=O)(=O)c2c(C)cc(C)cc2C)cc1 | -2.9 | 151.9* | 0.9 | -1.3
COc1ccc(NC(=O)c2cc3c(-c4ccc(OC)c(OC)c4)nn(C)c3s2)cc1OC | 55.8* | -1.6 | 1.9 | 9.9
Cc1ccc(C)c(S(=O)(=O)NC(C)CCc2ccccc2)c1 (stereo not given) | 2.5 | 192.7* | -17.0 | -2.1
Cc1cc(C(=O)COC(=O)CNC(=O)c2ccccc2)c(C)n1CC1CCCO1 (stereo not given) | 4.0 | / | 0.6 | 0.1
CO[C@H]1CN(C)C(=O)c2ccc(NC(=O)Cc3ccccc3)cc2OC[C@H](C)N(C(C)=O)C[C@@H]1C | / | 14.7[16.7 µM] | / | /
CCn1c(N2CCN(C(=O)c3ccco3)CC2)nc2ccccc21 | -8.4 | / | -20.4 | -0.9
COC(=O)c1c(SCC(=O)NC2CCCCC2)[nH]c2ccccc2c1=O | 31.4* | -3.4 | -1.6 | -2.1
CC(=O)Nc1ccc(Oc2nc(-c3cccnc3)nc3sc4c(c23)CCCC4)cc1 | 67.2* | -1.7 | -11.5 | -0.5
C[C@H](CO)N1C[C@H](C)[C@H](CN(C)Cc2ccc(C(=O)Nc3ccccc3N)cc2)Oc2ccc(NC(=O)Nc3ccc(F)cc3)cc2CC1=O | / | 267.3*[16.7 µM] | / | /
C[C@@H]1CN([C@H](C)CO)C(=O)c2cc(N(C)C)ccc2O[C@@H]1CN(C)Cc1ccc(C(=O)Nc2ccccc2N)cc1 | / | 220.4*[16.7 µM] | / | /
O=C(NCc1ccc(F)cc1)c1c2c(nc3ccccc13)CCN(Cc1ccccc1)C2 | 57.4* | / | -8.1 | -1.6
SMILES | CAL PDZ FP-1 | miR122 inh | PvdQ acylase | CAL PDZ FP-2
Cc1ccc(OCC(=O)N2CCOCC2)c([N+](=O)[O-])n1 | -1.6 | 5.3 | -7.5 | -2.1
CCOC(=O)/C=C1/SCC(=O)N1Cc1ccc(Br)cc1 | -2.9 | -1.5 | -16.3 | -0.9
COC(=O)C[C@H]1C=C[C@@H](C(C(=O)OC)C(=O)OC)CN1C(C)=O | 91.5* | -1.3 | -12.7 | -0.5
O=C(Cc1ccccc1)Nc1ccc(NC(=O)C2CC2)nc1 | / | -6.0 | -1.0 | -2.9
CCOCCc1nnc(NC(=O)C2CC(=O)N(CCc3ccc(F)cc3)C2)s1 (stereo not given) | 58.7* | 1.5 | 0.9 | -0.5
COc1ccc(CCNC(=O)c2c(C)nn(CC(C)C)c2Cl)cc1OC | -1.0 | / | -14.5 | -2.6
COc1ccc(NC(=O)Nc2ccc3c(c2)C(=O)N([C@H](C)CO)C[C@@H](C)[C@@H](CN(C)S(=O)(=O)c2ccc(OC)cc2)O3)cc1 | / | 101.4*[16.7 µM] | / | /
O=C(CN1C(=O)NC2(CCc3ccccc32)C1=O)c1cccs1 (stereo not given) | / | -1.7 | -11.8 | -0.9
COc1ccc(NS(=O)(=O)c2cc(NC(=O)CC(C)(C)C)ccc2N2CCCC2)cc1 | 0.0 | 50.9 | -2.0 | 0.3
O=C(O)CCC1(CCC(=O)O)CCCC(CCC(=O)O)(CCC(=O)O)C1=O | 79.9* | -9.7 | -17.7 | 0.2
O=C(CSc1nnc(-c2c[nH]c3ccccc23)o1)NCC1CCCO1 (stereo not given) | 44.0* | -3.1 | -14.9 | -1.4
COc1cc(C(=O)N/N=C(\C)c2ccc3c(c2)OCO3)cc(OC)c1OC | -2.9 | / | -6.1 | /
N#Cc1ccc(CSc2nnc(-c3cccc(S(=O)(=O)N4CCCCC4)c3)o2)cc1 | 44.3* | 0.7 | -14.7 | -1.5
C[C@@H]1CN([C@@H](C)CO)C(=O)c2cccc(NC(=O)c3ccncc3)c2O[C@@H]1CN(C)Cc1ccc(Oc2ccccc2)cc1 | / | -2.4[16.7 µM] | / | /
N#CC(C#N)=C(N)Nc1cccc(Cl)c1 | -8.1 | / | -4.1 | -0.6
C[C@@H]1CN([C@@H](C)CO)C(=O)c2cccc(NC(=O)c3cnccn3)c2O[C@@H]1CN(C)Cc1ccc(C(=O)Nc2ccccc2N)cc1 | / | 128.8*[16.7 µM] | / | /
O=C(O)CSc1cc(NS(=O)(=O)c2ccc(Br)cc2)c2ccccc2c1O | 13.4 | -1.0 | -9.1 | 42.3*
COc1cc(C(=O)NCC(=O)OCC(=O)c2ccc[nH]2)cc(OC)c1OC | 61.0* | -5.4 | -13.9 | -0.5
COc1cc(C(=O)OCC(=O)N2CCCCC2C)ccc1OCc1c(C)noc1C (stereo not given) | 45.7* | -8.0 | -7.2 | 0.1
Clc1ccc(OCCCc2nc(-c3cccnc3)no2)c(Cl)c1 | -2.2 | -5.9 | -5.0 | -1.3
COc1ccc(OC)c(C2SCCN2S(=O)(=O)c2cccc(C(F)(F)F)c2)c1 (stereo not given) | -4.0 | 1.0 | -5.4 | -0.8
CC(OC(=O)Nc1cccc(Cl)c1)C(=O)OC1CCCCC1 (stereo not given) | 2.3 | / | -7.4 | -0.2
COc1ccc(-c2nnn(CC(=O)N(CCN3CCOCC3)C(C(=O)NC3CCCCC3)c3ccco3)n2)cc1 (stereo not given) | -1.8 | / | 0.5 | -1.6
CCOC(=O)c1ccc(-c2ccc(C=O)o2)cc1 | 64.1* | / | ? | -1.1
Cc1cccc(C(=O)NCC(=O)OCC(=O)c2cc(C)n(CC3CCCO3)c2C)c1 (stereo not given) | 89.5* | / | -13.1 | -0.4
SMILES | CAL PDZ FP-1 | miR122 inh | PvdQ acylase | CAL PDZ FP-2
[N-]=[N+]=NC1c2ccccc2C(=O)N1Cc1ccccc1 (stereo not given) | -4.6 | -1.4 | -9.3 | -0.8
O=C(NCCCN1CCCC1=O)c1cccc(S(=O)(=O)Nc2ccc(Br)cc2)c1 | 7.3 | 110.4* | -2.5 | -3.4
CCN(CC)S(=O)(=O)c1ccc2nc(SC)sc2c1 | / | 1.5 | -13.1 | -1.8
CO[C@@H]1CN(C)C(=O)c2ccc(NC(C)=O)cc2OC[C@@H](C)N(C(=O)c2cnccn2)C[C@H]1C | / | 4.6[16.7 µM] | / | /
O=C(O)c1ccccc1Sc1ncnc2sc3c(c12)CCC3 | 64.8* | / | -20.8 | /
Cc1ccc(NC(=O)CCC(=O)N/N=C/c2ccccc2O)cc1 | -4.2 | -5.2 | -17.0 | -3.3
